Hits are enriched below; roughly 2.4% of the tested compounds scored in any of these assays.
aDG glyco act – increases alpha dystroglycan glycosylation | Pro5-aDG cells, alpha-DG glycosylation AlphaScreen (IIH6); 0% Pro5, 100% B10-LARGE cell signal | activation, % at 10 µM | 0.22% of 360,000 active;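 active = activation of at least 8% versus controls, or a plate z-score of at least 8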;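 note: Pro5 are CHO cells carrying HIG-tagged alpha-DG that lacks glycosylation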
NR2E3 ag-1 – activates human photoreceptor nuclear receptor NR2E3. GST-NR2E3/biotin-RetCOR TR-FRET, 1536-well. 0.12% of 320,000 active. inhibition of corepressor binding, % at 4.78 µM. Q9Y5X4;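 active = percent inhibition above the cutoff of mean plus 3 SD of all tested compounds, set per screening campaign, cut at about 20% in these data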;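 note: 0% = DMSO wells and 100% = biotin wells as full block of FRET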
Target sequence (Q9Y5X4 whole entry, looked up): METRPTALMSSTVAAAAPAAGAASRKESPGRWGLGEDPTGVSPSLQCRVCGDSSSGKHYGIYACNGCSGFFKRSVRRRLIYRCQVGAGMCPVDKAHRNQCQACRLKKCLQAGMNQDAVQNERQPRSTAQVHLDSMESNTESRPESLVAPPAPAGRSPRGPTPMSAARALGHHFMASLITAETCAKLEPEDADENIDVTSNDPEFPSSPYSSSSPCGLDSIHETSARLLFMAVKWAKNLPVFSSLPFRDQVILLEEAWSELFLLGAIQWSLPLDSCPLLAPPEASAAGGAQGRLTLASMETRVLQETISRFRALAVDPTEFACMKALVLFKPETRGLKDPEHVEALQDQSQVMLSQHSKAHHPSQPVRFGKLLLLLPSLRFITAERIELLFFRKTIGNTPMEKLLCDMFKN
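System: GST-tagged NR2E3 plus biotinylated RetCOR corepressor; Buffer or medium: pH 7.5 Tris-based buffer; Probe or stimulus: RetCOR corepressor, biotinylated, 7 nM; Doses: compound at 4.8 µM, single dose; Schedule: 5 h incubation at 4 °C; Technique: time-resolved FRET; Evaluation: percent inhibition of TR-FRET ratio; Replication: one well per compound, singlicate testing.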
697 NFkB inh – lowers PMA/ionomycin-induced NF-kB signal in 697 B cells | 697 B-cell NF-kB luciferase reporter, 16 h | inhibition, % at 4 µM | 0.33% of 330,000 active; in the data active = inhibition above about 35%
Jurkat NFkB inh – lowers PMA/ionomycin-induced NF-kB signal in Jurkat cells. PMA/ionomycin-induced NF-kB luciferase reporter, luminescence. inhibition, % at 4 µM. 0.53% of 330,000 active. AID 435003; in the data active = inhibition above about 50%
MPTP inh – inhibitors of mitochondrial permeability transition pore | isolated mouse mitochondria, Ca2+ swelling absorbance, 30 min | inhibition, % at 10 µM | 1.4% of 360,000 active;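 active = inhibition of 50% or more, scaled per plate between neutral and stimulator controls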;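 note: 0% = DMSO wells given calcium and 100% = 1 mM EGTA wells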
NR2E3 ag-2 – human photoreceptor-specific nuclear receptor agonism | inhibition of corepressor binding, % at 3.98 µM | 0.35% of 360,000 active | CHO-S Gal4-NCOR/VP16-NR2E3 two-hybrid, luciferase | Q9Y5X4;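 active = inhibition above the mean of all tested compounds plus 3 SD, cut at about 70% in these data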;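 note: 0% = DMSO with NR2E3 transfected cells and 100% = cells lacking NR2E3 construct; higher means lower luciferase signal from less NR2E3 corepressor binding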
697 NFkB conf – inhibitors of the PMA/ionomycin-induced NF-kB reporter in 697 B cells, retest | shares compounds with 697 NFkB inh | 697 B-cell NF-kB luciferase, 16 h | inhibition, % at 4 µM | 35% of 2,000 active | AID 449746; in the data active = inhibition mostly above about 28%, no sharp cut-off; inactive = mostly below about 22%
Numbers without * were called inactive; i = inactive; / = no result shown.

SMILES	aDG glyco act	NR2E3 ag-1	697 NFkB inh	Jurkat NFkB inh	MPTP inh	NR2E3 ag-2	697 NFkB conf
O=C(NC1CCN(S(=O)(=O)c2ccc(F)cc2)CC1)c1ccc(F)cc1	0	1	4	13	3	-16	/
Cc1cc2ncc(-c3cccs3)nc2cc1C	0	/	-279	-122	1	-144	-325
CCn1c(=O)cc(SCC(=O)N2CCN(C(=O)c3ccco3)CC2)c2ccccc21	0	1	53*	6	-1	13	38*
O=C(Nc1cccc(Cl)c1)Nc1ccccc1C(=O)O	0	-2	-273	-115	3	-115	-333
CC12CN3CC(C)(CN(C1)C3c1cc(Br)ccc1O)C2=O (stereo not given)	0	0	10	6	-1	-15	/
CC1=CC(C)(C)Nc2ccc(OC(=O)CN3C(=O)CCC3=O)cc21	0	2	65*	6	0	14	48*
CC(Sc1nnc(Cc2ccccc2)o1)C(=O)NC1(C#N)CCCCC1 (stereo not given)	0	/	9	0	0	-22	/
CC1(C)CC(=O)C(N=Nc2cccc(S(=O)(=O)N3CCOCC3)c2)=C(O)C1	0	4	38*	9	1	3	16
Cc1c(CCC(=O)N[C@@H](CCCNC(N)=O)C(=O)O)c(=O)oc2cc3oc4c(c3cc12)CCCC4	0	2	26	-9	0	-44	/
COc1cc2c3c(c1)c(N=NC(N)=S)c(O)n3C(C)(C)C=C2C	0	1	42*	-1	3	6	42*
CCC(=O)N1c2ccccc2C(N(C(C)=O)c2ccccc2)CC1C (stereo not given)	0	2	37*	12	0	-32	45*
Cc1ccc2nc(-c3ccc(NC(=O)CN4CCN(c5ccccn5)CC4)cc3)sc2c1	0	-2	-290	-79	4	-112	-230
CC(CCc1ccccc1)NC(=O)C(Cc1ccccc1)NS(=O)(=O)c1cccs1 (stereo not given)	0	3	7	-15	0	-28	/
CCN(CC)CCN1C(=O)C(=O)/C(=C(/O)c2ccc3c(c2)CC(C)O3)C1c1ccc(OC)cc1 (stereo not given)	0	1	13	18	3	-7	/
CCc1ccc(S(=O)(=O)Nc2ccc(-c3ccc4nnc(C)n4n3)cc2)s1	0	-1	19	6	0	22	/
CCc1nnc(NC(=O)c2cc(S(=O)(=O)N3CCOCC3)ccc2N2CCCCC2)s1	0	/	/	/	2	-8	/
CC(=O)c1cccc(NC(=O)c2ccoc2C)c1	1	4	17	-2	0	11	/
CNC(=O)C(=O)NCCN1CCN(C(=O)c2ccc([N+](=O)[O-])cc2)CC1	0	3	35*	10	1	7	15
CCOc1ccc(-c2nnc(-c3cccs3)o2)cc1	0	-1	-251	-93	-2	-165	-212
CCN(CC)CCOC(=O)C(c1ccccc1)c1ccccc1	0	4	-3	-3	-1	-6	/
CC(C)(C)CN1C(N)=NC[C@H]1Cc1ccc(O)cc1	0	-4	-3	-5	-1	-28	/
CCC(NC(=O)CCc1c(C)c2cc3c4c(oc3cc2oc1=O)CCCC4)C(=O)O (stereo not given)	0	-4	49*	14	1	6	19
CN(C)c1ccc(C(=O)c2ccc(N(C)C)c3ccccc23)cc1	-1	11	-386	42	1	44	-215
COc1ccc(-c2ccc(C(=O)NCc3ccc(F)c(F)c3)c3occc23)c(C)c1	1	/	/	/	1	-8	/
COc1cccc(CNc2nc3cc(-c4cnn(Cc5ccccc5)c4)sc3c(=O)n2C)c1	1	/	/	/	1	30	/
SMILES	aDG glyco act	NR2E3 ag-1	697 NFkB inh	Jurkat NFkB inh	MPTP inh	NR2E3 ag-2	697 NFkB conf
c1ccc2[nH]c(-c3cscn3)nc2c1	0	0	/	/	-1	-30	/
O=C(Nc1ccc2c(c1)OCCO2)c1ccc(Cl)c([N+](=O)[O-])c1	0	0	-72	-19	2	-12	/
CCOc1ccc(-n2c(SCC(=O)Nc3ccc4c(c3)OCCO4)nc3c(c2=O)SCC3)cc1	0	4	38*	-16	2	-14	32*
Cc1cc(C(=O)NNC(=O)/C=C/c2ccco2)c(C)o1	0	/	6	-3	0	15	/
CN1C2CCC1/C(=C\c1ccc(F)cc1)C(=O)/C2=C/c1ccc(F)cc1	0	4	-74	23	2	4	/
Cn1c(=O)[nH]c(=O)c2c1nc(N1CCOCC1)n2CCSc1nnnn1-c1ccccc1	0	2	38*	12	2	3	18
CCCN(CC(=O)Nc1ccc(F)c(F)c1F)C(=O)c1ccc2c(=O)n3c(nc2c1)CCC3	0	3	-7	-14	-1	5	/
COc1ccc(-c2ccoc2)cc1[C@H]1[C@H]2C=CC[C@@H](C)[C@@H]2C(=O)N1Cc1ccccc1	0	0	47*	6	0	3	40*
CC1(C)C2CCC1(CS(=O)(=O)N1CCN(c3ccc(F)cc3)CC1)C(=O)C2 (stereo not given)	0	5	-11	-8	-2	-31	/
Oc1ccccc1-c1cc(-c2ccc3c(c2)OCCO3)n[nH]1	0	0	-433	-138	3	-223	-453
Cc1ccc(S(=O)(=O)N2[C@@H](c3ccc(Cl)cc3)C(C(=O)O)=CC[C@H]2c2cccc(Cl)c2)cc1	0	1	3	9	4	-17	/
CN(CC1CCCO1)S(=O)(=O)c1ccc(C(=O)Nc2ccc3c(c2)OCO3)cc1 (stereo not given)	0	-1	5	5	-1	-9	/
Cc1cc(C)cc(Cn2cc(CN3CC(N4CCN(CCN(C)C)CC4)CS3(=O)=O)nn2)c1 (stereo not given)	0	/	/	/	-1	-19	/
COc1ccc(/C=C2/SC(=S)N(CCCC(=O)Nc3ccccc3C(=O)O)C2=O)cc1	0	2	32	18	2	24	/
NC(=S)N=Nc1c(O)n(Cc2ccccc2)c2ccccc12	1	1	45*	10	2	-37	39*
CCC(C)[C@H]1CNC(=O)C(=O)N1CCc1cccc(F)c1 (stereo not given in full)	0	/	/	/	1	-8	/
O=C(Nc1ccc(F)cc1)C1CCC(CNc2c(N3CCCCC3)c(=O)c2=O)CC1 (stereo not given)	0	-2	38*	-1	0	15	16
CC(C)(C)CN1C(N)=NC[C@@H]1Cc1ccc(O)cc1	0	0	44*	2	0	11	15
CC(=O)Nc1cc(C(=O)N2CCCC2)ccc1Sc1ccc(C)cc1	0	4	38*	0	-2	-15	15
